KDM4C inh – KDM4C (human) demethylase inhibition; Q9H3R0; AID 720574; GST-KDM4C 2-372, H3K9me3 peptide, LANCE TR-FRET; 96,000 compounds, 0.15% hits; inhibition, % at 12.5 µM;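 active means mean replicate inhibition above about 25%, with at least 55% of replicates also reaching it, limit read from the data, passing the limit was not always enough; inconclusive means only one of those two conditions met; inactive means neither condition met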
Target sequence (Q9H3R0 2-372 limits assumed): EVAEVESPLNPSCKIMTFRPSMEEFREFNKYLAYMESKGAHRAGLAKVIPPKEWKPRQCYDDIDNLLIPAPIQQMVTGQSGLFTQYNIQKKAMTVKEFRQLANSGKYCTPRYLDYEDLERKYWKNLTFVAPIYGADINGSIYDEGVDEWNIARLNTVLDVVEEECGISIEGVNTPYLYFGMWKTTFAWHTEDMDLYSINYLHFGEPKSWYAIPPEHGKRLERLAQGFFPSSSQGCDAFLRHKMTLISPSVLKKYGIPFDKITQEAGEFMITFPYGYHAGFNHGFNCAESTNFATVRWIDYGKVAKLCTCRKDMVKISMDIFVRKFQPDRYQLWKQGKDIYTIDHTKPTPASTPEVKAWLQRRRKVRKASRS
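Assay system: GST-GASC-1 enzyme fragment 2-372 | Amount: 10 nM enzyme | Medium: HEPES buffer, pH 7.5, plus ascorbate | Reagent: H3K9me3 peptide substrate, Fe(II), 2-oxoglutarate | Doses: Single-point compound screen | Incubation: 30 min demethylation and 1 h detection at room temperature | Measured by: LANCE TR-FRET, excitation 340 nm, emissions 618 and 671 nm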
T cruzi growth-1 – blocks T. cruzi growth in NIH3T3 culture; T. cruzi beta-gal in NIH3T3, GalScreen luminescence, 90 h; inhibition, % at 8.34 µM; 77,000 compounds, 5.9% hits; AID 624255;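 active means mean inhibition above about 93%, with at least 55% of replicates each passing it, limit read from the data, passing the limit was not always enough; inconclusive means only one of those two conditions holds; inactive means neither condition holds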
Pf Dd2 growth – inhibitors of Plasmodium falciparum Dd2 growth; P. falciparum Dd2 growth, SYBR Green, 72 h; active compounds read low; activity change, % at 10 µM; 94,000 compounds, 2.3% hits; in the data active means activity change below about -80%; inconclusive means no clear call, values can overlap the other calls
IDH1 mut inh – blocks human IDH1 R132H reductase activity | inhibition, % at 10 µM | AID 624101 | O75874 | diaphorase/resazurin fluorescence, 60 min | 70,000 compounds, 0.18% hits; in the data active means inhibition above about 34%; inconclusive means no clear call, values can overlap the other calls; inactive means below about 11%;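 further: 0% = DMSO and 100% = no enzyme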
T cruzi growth-2 – Trypanosoma cruzi proliferation inhibition; T. cruzi beta-gal in NIH3T3, GalScreen luminescence, 90 h; 5,600 compounds, 72% hits; inhibition, % at 8.35 µM; shares compounds with T cruzi growth-1;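 active means mean replicate inhibition above about 95% and at least 55% of replicates individually reaching it, limit read from the data; inconclusive means only one of the two criteria is met; inactive means neither criterion is met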
T cruzi growth-3 – blocks T. cruzi growth in NIH3T3 host cells; shares compounds with T cruzi growth-1; T. cruzi beta-gal in NIH3T3, GalScreen luminescence, 90 h; inhibition, % at 2.09 µM; 5,600 compounds, 21% hits;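 active means mean inhibition above about 95%, with at least 55% of replicates also reaching it, limit read from the data; inconclusive means meets just one of the two conditions; inactive means meets neither condition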;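 further: plate controls were neutral control median for no effect and positive control median for full effect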
NIH3T3 tox – kills mouse NIH/3T3 fibroblasts; NIH/3T3 viability, CellTiter-Glo ATP luminescence, 90 h; 5,600 compounds, 14% hits; AID 651742; cytotoxicity (signal decrease), % at 8.35 µM; shares compounds with T cruzi growth-1;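 active means mean signal decrease across replicates above about 35% based on untreated-well scatter, with enough replicates individually passing, limit read from the data; inconclusive means no rule stated though some were filed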;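 further: 0% = median of neutral control wells and 100% = median of positive control wells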
3T3 cytotox 2 – kills mouse NIH/3T3 fibroblasts | inhibition, % at 24.9 µM | 5,600 compounds, 56% hits | shares compounds with T cruzi growth-1 | NIH/3T3 viability, CellTiter-Glo ATP luminescence, 90 h;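 active means mean loss of cell viability signal at or above a set limit, and enough replicates individually reaching it; inconclusive means meets only the mean limit or only the replicate share; inactive means meets neither condition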;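 further: 0% = median of neutral control wells and 100% = median of positive control wells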
The depositor's hits bear a star; ? = inconclusive; . = no result shown. Sampled rows, rich in hits. Any-hit rate of the full collection: about 5.9%.

SMILES | KDM4C inh | T cruzi growth-1 | Pf Dd2 growth | IDH1 mut inh | T cruzi growth-2 | T cruzi growth-3 | NIH3T3 tox | 3T3 cytotox 2
C[C@H](CO)N1C[C@H](C)[C@@H](CN(C)Cc2ccncc2)Oc2cc(-c3ccncc3)ccc2S1(=O)=O | -2 | 116 | -36 | . | . | . | . | .
O=S(=O)(c1ccccc1F)N1CC[C@@H]2[C@@H](CO)Nc3ccc(-c4ccccc4F)cc3[C@@H]21 | 0 | 53 | -12 | . | . | . | . | .
COc1ccccc1C#Cc1cnc2c(c1)C(=O)N([C@H](C)CO)C[C@@H](C)[C@H](CN(C)C(=O)CC1CC1)O2 | -1 | 108* | -63 | . | 102* | 30 | -3 | 39*
N#Cc1ccccc1NC(=O)COc1ccccc1[N+](=O)[O-] | . | . | . | 0 | . | . | . | .
CCCN(C)C[C@@H]1Oc2cc(C#CC3CCCCC3)ccc2S(=O)(=O)N([C@H](C)CO)C[C@H]1C | -3 | 79 | -20 | 0 | . | . | . | .
COc1ccc(S(=O)(=O)N(C)C[C@@H]2OCCCC[C@H](C)Oc3ccc(NS(=O)(=O)c4ccc(F)cc4)cc3C(=O)N([C@@H](C)CO)C[C@@H]2C)cc1 | 0 | 118* | -53 | . | 108* | 40 | -27 | -8
COCc1cn(CC[C@@H]2CC[C@@H](NC(=O)c3ccncc3)[C@@H](CO)O2)nn1 | -1 | 127* | 2 | 1 | 22 | -29 | -1 | -13
O=C(c1cccc(F)c1)N1CCCCN2[C@H](CO)[C@H](c3ccc(-c4cncnc4)cc3)[C@H]2C1 | 1 | ? | 14 | . | 71 | 47 | 17 | 15
O=C(Nc1cccc(Cn2cccn2)c1)c1cc(-c2cccnc2)nc2ccc(Cl)cc12 | . | . | . | 0 | . | . | . | .
C=CCNC(=O)[C@H]1[C@@H]2C(=O)O[C@@H](c3ccccc3)[C@@H](c3ccccc3)N2[C@@H](c2ccccc2OCCO)[C@]12C(=O)N(C(=O)OCCOC)c1ccc(C#CC3=CCCCC3)cc12 | . | . | . | 0 | . | . | . | .
C[C@@H]1CN([C@H](C)CO)S(=O)(=O)c2ccc(-c3cccc(F)c3)cc2O[C@@H]1CN(C)S(=O)(=O)c1ccccc1 | -1 | 114* | -33 | 0 | 97* | 84 | 26 | 54*
CCc1cc(C(=O)OC)c(NC(=O)c2cc(-c3cccnc3)nc3ccc(Br)cc23)s1 | . | . | . | 0 | . | . | . | .
O=C(CC1CC1)Nc1ccc2c(c1)[C@H]1C[C@@H](CC(=O)N3CCCCC3)O[C@H](CO)[C@H]1O2 | -1 | 104* | 8 | 0 | ? | 22 | 6 | 15
C[C@@H]1CN([C@@H](C)CO)S(=O)(=O)c2ccc(-c3ccccc3)cc2O[C@@H]1CN(C)C(=O)Nc1ccccc1F | 3 | -78 | -28 | . | . | . | . | .
C[C@@H]1CN([C@H](C)CO)C(=O)c2cc(NC(=O)Cc3ccccc3)ccc2O[C@@H](C)CCCCO[C@@H]1CN(C)Cc1ccc2c(c1)OCO2 | 1 | 100* | -72 | . | 105* | 37 | 25 | 102*
O=C(CSc1nnc(-c2ccc(Cl)cc2)o1)c1cccc([N+](=O)[O-])c1 | . | . | . | 1 | . | . | . | .
C[C@H](CO)N1C[C@H](C)[C@H](CN(C)Cc2ccc3c(c2)OCO3)OCCCC[C@H](C)Oc2ccc(NC(=O)Nc3ccccc3)cc2C1=O | -1 | 103* | -38 | 1 | 106* | 82 | 26 | 104*
CCN(CC(=O)O)S(=O)(=O)c1ccc(C)cc1 | . | . | . | 0 | . | . | . | .
C[C@H](CO)N1C[C@H](C)[C@H](CN(C)S(=O)(=O)c2ccc(F)cc2)Oc2cc(C#Cc3ccc(F)cc3)ccc2S1(=O)=O | -1 | 111* | -72 | . | 100* | 106* | 5 | 17
N#C[C@H]1[C@@H](c2ccc(C#CCC3CCCC3)cc2)[C@@H](CO)N1C(=O)c1ccccn1 | -1 | 97* | ? | 0 | 102* | 112* | -25 | 93*
C[C@H](CO)N1C[C@H](C)[C@@H](CN(C)C(=O)Nc2ccc(F)cc2)OCCCC[C@H](C)Oc2ccc(NC(=O)Nc3cccc4ccccc34)cc2C1=O | 12 | 105* | -32 | 3 | 107* | 55 | 9 | ?
COc1ccccc1-c1ccc2c(c1)O[C@H](CN(C)S(=O)(=O)c1ccc(F)cc1)[C@@H](C)CN([C@@H](C)CO)S2(=O)=O | 0 | 103* | -68 | 0 | 101* | 59 | 24 | 48*
Cc1cc(C)n(C(=O)c2ccc(COc3c(F)c(F)cc(F)c3F)o2)n1 | . | . | . | 0 | . | . | . | .
C[C@H]1CN([C@@H](C)CO)C(=O)c2cc(NC(=O)Nc3ccc(C(F)(F)F)cc3)ccc2O[C@H]1CN(C)S(=O)(=O)c1cccs1 | 0 | 123* | 9 | 1 | 103* | 57 | 5 | 85*
CC(C)C#Cc1ccc2c(c1)O[C@H](CN(C)C(=O)c1cccc(F)c1)[C@@H](C)CN([C@@H](C)CO)S2(=O)=O | -2 | 101* | -52 | 0 | 103* | 52 | 13 | 34*
SMILES | KDM4C inh | T cruzi growth-1 | Pf Dd2 growth | IDH1 mut inh | T cruzi growth-2 | T cruzi growth-3 | NIH3T3 tox | 3T3 cytotox 2
C[C@H]1CN([C@@H](C)CO)C(=O)c2cccc(NC(=O)Nc3ccc(C(F)(F)F)cc3)c2O[C@H]1CN(C)Cc1ccc(Oc2ccccc2)cc1 | -1 | 93 | 2 | -4 | . | . | . | .
COCCOC(=O)N1C(=O)[C@@]2(c3cc(C#CCC(C(=O)OC)C(=O)OC)ccc31)[C@H](C(=O)N1CCN(c3ncccn3)CC1)[C@H]1C(=O)O[C@H](c3ccccc3)[C@H](c3ccccc3)N1[C@@H]2c1ccccc1OCCO | . | . | . | 0 | . | . | . | .
Cc1ccc(S(=O)(=O)N(C)C[C@H]2OCCCC[C@H](C)Oc3ccc(NS(=O)(=O)c4ccc(Cl)cc4)cc3C(=O)N([C@H](C)CO)C[C@@H]2C)cc1 | -1 | 97* | -16 | . | 100* | 119* | 17 | 11
O=C(Nc1cc(F)ccc1F)N1CCCCN2[C@H](C1)[C@H](c1ccc(-c3ccncc3)cc1)[C@@H]2CO | 0 | 85 | 0 | . | . | . | . | .
N#C[C@H]1[C@H](c2ccc(C#Cc3cccc(F)c3)cc2)[C@@H](CO)N1C(=O)C1CCC1 | -1 | 97* | -52 | . | 97* | 109* | 17 | 12
O=C(C[C@H]1CC[C@H]2[C@@H](COC[C@H](O)CN2Cc2cc(F)ccc2F)O1)N[C@H]1CCN(Cc2ccccc2)C1 | 0 | 124* | -75 | . | 106* | 72 | -20 | -1
